From ChEMBL document CHEMBL1134692, “QSAR study on the contribution of log P and E(s) to the in vitro antiprotozoal activity of glutathione derivatives” (J Med Chem, 2001)

System: not listed separately
Test: Relative toxicity was evaluated as ED50 for KB cell line to that of ED50 for T.B. brucei
Format: organism-based
Details: trypanosoma brucei brucei, KB cells versus Trypanosoma brucei brucei; read-out: Relative toxicity
Method in brief: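 Ratio of ED50 against KB cells to ED50 against T. b. brucei bloodstream forms, each from the 3-day Alamar Blue assays.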

Row | Compound | selectivity ratio
1 | O=C(CCC(NC(=O)OCc1ccccc1)C(=O)OC1CCCC1)NC(CSc1ccc([N+](=O)[O-])cc1[N+](=O)[O-])C(=O)NCC(=O)OC1CCCC1 (centres undefined) | 280
2 | CCCC(C)OC(=O)CNC(=O)C(CSc1ccc([N+](=O)[O-])cc1[N+](=O)[O-])NC(=O)CCC(NC(=O)OCc1ccccc1)C(=O)OC(C)CCC (centres undefined) | 118
3 | COCCOC(=O)CNC(=O)C(CSc1ccc([N+](=O)[O-])cc1[N+](=O)[O-])NC(=O)CCC(NC(=O)OCc1ccccc1)C(=O)OCCOC (centres undefined) | 0.07
4 | CCC(CC)OC(=O)CNC(=O)C(CSc1ccc([N+](=O)[O-])cc1[N+](=O)[O-])NC(=O)CCC(NC(=O)OCc1ccccc1)C(=O)OC(CC)CC (centres undefined) | 57
5 | CCCCC(C)OC(=O)CNC(=O)C(CSc1ccc([N+](=O)[O-])cc1[N+](=O)[O-])NC(=O)CCC(NC(=O)OCc1ccccc1)C(=O)OC(C)CCCC (centres undefined) | 46
6 | O=C(CCC(NC(=O)OCc1ccccc1)C(=O)OCCCl)NC(CSc1ccc([N+](=O)[O-])cc1[N+](=O)[O-])C(=O)NCC(=O)OCCCl (centres undefined) | 101

System: Trypanosoma brucei brucei
Test: Inhibitory activity against Trypanosoma brucei
Format: functional
Details: read-out: ED50 (the source's name)
Method in brief: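 T. b. brucei S427 bloodstream trypomastigotes kept in HMI-18 with 20% heat-inactivated FCS at 37 °C, 5% CO2. Parasites at 2 × 10^5/mL were mixed 1:1 with compound, run in triplicate as a 3-fold dilution series from 30 μM top. Incubated 3 days at 37 °C; Alamar Blue read-out on day 3 gave ED50. Pentamidine positive control.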

Row | Compound | EC50
7 | O=C(CCC(NC(=O)OCc1ccccc1)C(=O)OC1CCCC1)NC(CSc1ccc([N+](=O)[O-])cc1[N+](=O)[O-])C(=O)NCC(=O)OC1CCCC1 (centres undefined) | 0.18 µM
8 | CCCC(C)OC(=O)CNC(=O)C(CSc1ccc([N+](=O)[O-])cc1[N+](=O)[O-])NC(=O)CCC(NC(=O)OCc1ccccc1)C(=O)OC(C)CCC (centres undefined) | 3.34 µM
9 | CCCCC(C)OC(=O)CNC(=O)C(CSc1ccc([N+](=O)[O-])cc1[N+](=O)[O-])NC(=O)CCC(NC(=O)OCc1ccccc1)C(=O)OC(C)CCCC (centres undefined) | 5.2 µM

Second part, the compound after the results:

Row | EC50 | Compound
10 | 10 µM | COCCOC(=O)CNC(=O)C(CSc1ccc([N+](=O)[O-])cc1[N+](=O)[O-])NC(=O)CCC(NC(=O)OCc1ccccc1)C(=O)OCCOC (centres undefined)
11 | 3.74 µM | CCC(CC)OC(=O)CNC(=O)C(CSc1ccc([N+](=O)[O-])cc1[N+](=O)[O-])NC(=O)CCC(NC(=O)OCc1ccccc1)C(=O)OC(CC)CC (centres undefined)
12 | 0.49 µM | O=C(CCC(NC(=O)OCc1ccccc1)C(=O)OCCCl)NC(CSc1ccc([N+](=O)[O-])cc1[N+](=O)[O-])C(=O)NCC(=O)OCCCl (centres undefined)

System: Leishmania donovani
Test: Inhibitory activity against Leishmania donovani
Format: functional
Details: read-out: ED50 (the source's name)
Method in brief: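 Starch-elicited peritoneal macrophages from female CD1 mice were plated at 4 × 10^4/well in RPMI-1640 with 10% HIFCS. After 24 h they were infected at 10:1 with L. donovani amastigotes (MHOM/ET/67/L82, hamster-passaged). Drug was given as a 3-fold dilution series in quadruplicate for 5 days. Activity was scored as the percentage of macrophages cleared of amastigotes. Sodium stibogluconate control.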

Row | Compound | EC50
13 | O=C(CCC(NC(=O)OCc1ccccc1)C(=O)OC1CCCC1)NC(CSc1ccc([N+](=O)[O-])cc1[N+](=O)[O-])C(=O)NCC(=O)OC1CCCC1 (centres undefined) | 29.6 µM
14 | CCCC(C)OC(=O)CNC(=O)C(CSc1ccc([N+](=O)[O-])cc1[N+](=O)[O-])NC(=O)CCC(NC(=O)OCc1ccccc1)C(=O)OC(C)CCC (centres undefined) | > 30 µM
15 | CCCCC(C)OC(=O)CNC(=O)C(CSc1ccc([N+](=O)[O-])cc1[N+](=O)[O-])NC(=O)CCC(NC(=O)OCc1ccccc1)C(=O)OC(C)CCCC (centres undefined) | > 30 µM

Continued, values first:

Row | EC50 | Compound
16 | 20 µM | COCCOC(=O)CNC(=O)C(CSc1ccc([N+](=O)[O-])cc1[N+](=O)[O-])NC(=O)CCC(NC(=O)OCc1ccccc1)C(=O)OCCOC (centres undefined)
17 | > 30 µM | CCC(CC)OC(=O)CNC(=O)C(CSc1ccc([N+](=O)[O-])cc1[N+](=O)[O-])NC(=O)CCC(NC(=O)OCc1ccccc1)C(=O)OC(CC)CC (centres undefined)
18 | 9.92 µM | O=C(CCC(NC(=O)OCc1ccccc1)C(=O)OCCCl)NC(CSc1ccc([N+](=O)[O-])cc1[N+](=O)[O-])C(=O)NCC(=O)OCCCl (centres undefined)

System: Trypanosoma cruzi
Test: Evaluated for its inhibitory activity against Trypanosoma cruzi
Format: functional
Details: read-out: ED50 (the source's name)
Method in brief: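 Starch-elicited female CD1 mouse peritoneal macrophages (4 × 10^4/well, RPMI-1640, 10% HIFCS) were infected after 24 h at 5:1 with T. cruzi Y trypomastigotes derived from MDCK cultures. Drug was applied as a 3-fold dilution series in quadruplicate for 3 days. Activity was the percentage of macrophages cleared of amastigotes. Nifurtimox control.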

Row | EC50 | Compound
19 | > 30 µM | O=C(CCC(NC(=O)OCc1ccccc1)C(=O)OC1CCCC1)NC(CSc1ccc([N+](=O)[O-])cc1[N+](=O)[O-])C(=O)NCC(=O)OC1CCCC1 (centres undefined)
20 | > 30 µM | CCCC(C)OC(=O)CNC(=O)C(CSc1ccc([N+](=O)[O-])cc1[N+](=O)[O-])NC(=O)CCC(NC(=O)OCc1ccccc1)C(=O)OC(C)CCC (centres undefined)
21 | > 30 µM | CCCCC(C)OC(=O)CNC(=O)C(CSc1ccc([N+](=O)[O-])cc1[N+](=O)[O-])NC(=O)CCC(NC(=O)OCc1ccccc1)C(=O)OC(C)CCCC (centres undefined)

System: not listed separately
Test: Evaluated for its inhibitory activity against KB cells
Format: functional
Details: Homo sapiens, read-out: ED50 (the source's name)
Method in brief: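 KB cells (human oral pharyngeal carcinoma) grown in RPMI with 10% calf foetal serum at 37 °C, 5% CO2 in humidified air. Exposed to compound for 3 days under the same conditions, then viability read by Alamar Blue assay; ED50 reported.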

Row | Compound | EC50
22 | O=C(CCC(NC(=O)OCc1ccccc1)C(=O)OC1CCCC1)NC(CSc1ccc([N+](=O)[O-])cc1[N+](=O)[O-])C(=O)NCC(=O)OC1CCCC1 (centres undefined) | 50.5 µM
23 | CCCC(C)OC(=O)CNC(=O)C(CSc1ccc([N+](=O)[O-])cc1[N+](=O)[O-])NC(=O)CCC(NC(=O)OCc1ccccc1)C(=O)OC(C)CCC (centres undefined) | 393 µM
24 | CCCCC(C)OC(=O)CNC(=O)C(CSc1ccc([N+](=O)[O-])cc1[N+](=O)[O-])NC(=O)CCC(NC(=O)OCc1ccccc1)C(=O)OC(C)CCCC (centres undefined) | 178 µM

Results, then the compound that gave them:

Row | EC50 | Compound
25 | 0.7 µM | COCCOC(=O)CNC(=O)C(CSc1ccc([N+](=O)[O-])cc1[N+](=O)[O-])NC(=O)CCC(NC(=O)OCc1ccccc1)C(=O)OCCOC (centres undefined)
26 | 213 µM | CCC(CC)OC(=O)CNC(=O)C(CSc1ccc([N+](=O)[O-])cc1[N+](=O)[O-])NC(=O)CCC(NC(=O)OCc1ccccc1)C(=O)OC(CC)CC (centres undefined)
27 | 49.5 µM | O=C(CCC(NC(=O)OCc1ccccc1)C(=O)OCCCl)NC(CSc1ccc([N+](=O)[O-])cc1[N+](=O)[O-])C(=O)NCC(=O)OCCCl (centres undefined)

System: not listed separately
Test: Partition coefficient (logP)
Format: physicochemical
Details: octanol/water

Row | Compound | logP
28 | O=C(CCC(NC(=O)OCc1ccccc1)C(=O)OC1CCCC1)NC(CSc1ccc([N+](=O)[O-])cc1[N+](=O)[O-])C(=O)NCC(=O)OC1CCCC1 (centres undefined) | 5.67
29 | CCCC(C)OC(=O)CNC(=O)C(CSc1ccc([N+](=O)[O-])cc1[N+](=O)[O-])NC(=O)CCC(NC(=O)OCc1ccccc1)C(=O)OC(C)CCC (centres undefined) | 5.89
30 | CCCCC(C)OC(=O)CNC(=O)C(CSc1ccc([N+](=O)[O-])cc1[N+](=O)[O-])NC(=O)CCC(NC(=O)OCc1ccccc1)C(=O)OC(C)CCCC (centres undefined) | 6.87

Other lines, results leading:

Row | logP | Compound
31 | 1.56 | COCCOC(=O)CNC(=O)C(CSc1ccc([N+](=O)[O-])cc1[N+](=O)[O-])NC(=O)CCC(NC(=O)OCc1ccccc1)C(=O)OCCOC (centres undefined)
32 | 5.89 | CCC(CC)OC(=O)CNC(=O)C(CSc1ccc([N+](=O)[O-])cc1[N+](=O)[O-])NC(=O)CCC(NC(=O)OCc1ccccc1)C(=O)OC(CC)CC (centres undefined)
33 | 3.6 | O=C(CCC(NC(=O)OCc1ccccc1)C(=O)OCCCl)NC(CSc1ccc([N+](=O)[O-])cc1[N+](=O)[O-])C(=O)NCC(=O)OCCCl (centres undefined)

System: Leishmania donovani
Test: (§1) Percent decrease in viable parasitesrelative to the control at 30 uM
Format: functional
Details: not given
Method in brief: (§2)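 Single concentration of 30 μM in the intracellular amastigote macrophage assays. Inhibition is expressed as the percent decrease in viable parasites relative to untreated control.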

Row | Compound | inhibition at 30 µM
34 | CCCC(C)OC(=O)CNC(=O)C(CSc1ccc([N+](=O)[O-])cc1[N+](=O)[O-])NC(=O)CCC(NC(=O)OCc1ccccc1)C(=O)OC(C)CCC (centres undefined) | 25%
35 | CCC(CC)OC(=O)CNC(=O)C(CSc1ccc([N+](=O)[O-])cc1[N+](=O)[O-])NC(=O)CCC(NC(=O)OCc1ccccc1)C(=O)OC(CC)CC (centres undefined) | 17%
36 | CCCCC(C)OC(=O)CNC(=O)C(CSc1ccc([N+](=O)[O-])cc1[N+](=O)[O-])NC(=O)CCC(NC(=O)OCc1ccccc1)C(=O)OC(C)CCCC (centres undefined) | 6%

System: Trypanosoma cruzi
Test: as §1
Format: functional
Details: not given
Method in brief: as §2

Row | Compound | inhibition at 30 µM
37 | O=C(CCC(NC(=O)OCc1ccccc1)C(=O)OC1CCCC1)NC(CSc1ccc([N+](=O)[O-])cc1[N+](=O)[O-])C(=O)NCC(=O)OC1CCCC1 (centres undefined) | 30%
38 | CCCC(C)OC(=O)CNC(=O)C(CSc1ccc([N+](=O)[O-])cc1[N+](=O)[O-])NC(=O)CCC(NC(=O)OCc1ccccc1)C(=O)OC(C)CCC (centres undefined) | 17%
39 | CCCCC(C)OC(=O)CNC(=O)C(CSc1ccc([N+](=O)[O-])cc1[N+](=O)[O-])NC(=O)CCC(NC(=O)OCc1ccccc1)C(=O)OC(C)CCCC (centres undefined) | 21%
